Test results reported in ChEMBL document CHEMBL1130136, “Novel biological response modifiers: phthalimides with tumor necrosis factor-alpha production-regulating activity” (J Med Chem, 1997).

What was measured:
WI-38 = assay: In vitro cytotoxicity against human embryonic lung fibroblast WI-38 cells.; format: functional, cell-based
In short: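 WI-38 human embryonic lung fibroblasts (5 × 10³ cells/well) in RPMI1640 + 10% FCS were exposed to graded concentrations of compound for 48 h at 37 °C. Viability was read by WST-1 with 1-methoxy PMS (2 h, 37 °C; absorbance at 450 nm). IC50 was reported in μg/mL, with the μM equivalent in parentheses.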

HL-60 [1] = assay: Tumor necrosis factor-alpha production in human leukemia cell line (HL-60) stimulated with 10 nM 12-O-tetradecanoylphorbol 13-acetate (TPA) at 30 uMolar.; format: functional
In short: (§1)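 HL-60 cells at 5 × 10⁵/mL in RPMI1640 + 10% FBS were co-treated with 30 μM test compound and either 10 nM TPA or 50 nM OA for 16 h at 37 °C. Culture-medium TNF-α was measured by ELISA and expressed as % of inducer-alone control. Cell counts were taken at harvest. Assays were run in duplicate or triplicate (mean taken), at least three times.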

HL-60 [2] = assay: Tumor necrosis factor-alpha production in human leukemia cell line (HL-60) stimulated with 50 nM okadaic acid (OA), at 30 uMolar.; format: functional; in short: as §1

Row | Compound | IC50 (WI-38) | Amount of TNF-alpha (HL-60 [1]) | Amount of TNF-alpha (HL-60 [2])
1 | CC(C)c1cccc(C(C)C)c1N1C(=O)c2c(Cl)c(Cl)c(Cl)c(Cl)c2C1=O | > 100 µg/mL | 250% | 19%
2 | CC(C)c1cccc(C(C)C)c1N1C(=O)c2cc3ccccc3cc2C1=O | > 100 µg/mL | 144% | 48%
3 | CC(C)c1ccccc1N1C(=O)c2ccccc2C1=O | > 100 µg/mL | 158% | 105%
4 | Cc1cccc(C)c1N1C(=O)c2ccccc2C1=O | > 100 µg/mL | 161% | 40%
5 | CC(C)c1cccc(C(C)C)c1N1C(=O)Cc2ccccc2C1=O | > 100 µg/mL | 268% | 50%
6 | O=C1c2ccccc2C(=O)N1c1ccccc1-c1ccccc1 | > 100 µg/mL | 262% | 40%
7 | CC(C)c1cccc(C(C)C)c1N1C(=O)c2c(Br)c(Br)c(Br)c(Br)c2C1=O | – | 235% | 3%
8 | CC(C)c1cccc(C(C)C)c1N1C(=O)c2cccc(O)c2C1=O | > 100 µg/mL | 239% | 64%
9 | O=C1c2ccccc2C(=O)N1c1ccccc1[N+](=O)[O-] | > 100 µg/mL | 89% | 53%
10 | Cc1ccccc1N1C(=O)c2ccccc2C1=O | > 100 µg/mL | 100% | 68%
11 | CC(C)c1ccc(N2C(=O)c3ccccc3C2=O)cc1 | > 100 µg/mL | 139% | 33%
12 | CC(C)c1cccc(N2C(=O)c3ccccc3C2=O)c1 | > 100 µg/mL | 158% | 105%
13 | C/N=C1\c2ccccc2C(=O)N1c1c(C(C)C)cccc1C(C)C | – | 134% | 37%
14 | CC(C)c1cccc(C(C)C)c1N1C(=O)c2ccccc2C1=O | > 100 µg/mL | 602% | 21%
15 | CC/N=C1\c2ccccc2C(=O)N1c1c(C(C)C)cccc1C(C)C | – | 138% | 75%
16 | O=C1c2ccccc2C(=O)N1c1ccccc1 [N-PHENYL-PHTHALIMIDE] | > 100 µg/mL | 100% | 61%
17 | COc1ccccc1N1C(=O)c2ccccc2C1=O | > 100 µg/mL | 95% | 21%
18 | CCCCCc1ccccc1N1C(=O)c2ccccc2C1=O | > 100 µg/mL | 151% | 35%
19 | Cc1cc(C)cc(N2C(=O)c3ccccc3C2=O)c1 | > 100 µg/mL | 136% | 89%
